Test results as given in ChEMBL document CHEMBL3352115, “Discovery of APD334: Design of a Clinical Stage Functional Antagonist of the Sphingosine-1-phosphate-1 Receptor” (ACS Med Chem Lett, 2014).
Active and inactive are the calls of the source. The rule behind the calls is not given here.

Columns and labels:
[1] = target: T1, Sphingosine 1-phosphate receptor 1 (Homo sapiens, UniProt P21453); assay: Agonist activity at human S1P1 receptor assessed as cAMP accumulation by HTRF assay; format: functional
T1 sequence (P21453 whole entry): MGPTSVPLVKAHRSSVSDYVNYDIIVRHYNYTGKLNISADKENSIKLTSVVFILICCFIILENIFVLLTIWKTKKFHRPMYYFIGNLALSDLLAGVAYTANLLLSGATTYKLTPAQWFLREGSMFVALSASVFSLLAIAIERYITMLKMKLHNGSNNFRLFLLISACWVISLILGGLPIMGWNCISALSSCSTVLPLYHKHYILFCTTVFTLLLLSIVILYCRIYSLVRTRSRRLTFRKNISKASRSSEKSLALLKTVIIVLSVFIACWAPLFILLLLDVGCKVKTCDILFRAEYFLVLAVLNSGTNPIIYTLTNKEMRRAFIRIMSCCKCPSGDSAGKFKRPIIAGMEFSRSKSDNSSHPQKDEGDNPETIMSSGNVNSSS
Method in brief: (§1)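 HTRF cyclase (cAMP) functional assay at S1P1 of each species; EC50 taken as mean of three or more replicates; efficacy given as % agonism relative to S1P.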

[2] = target: T1, Sphingosine 1-phosphate receptor 1; assay: Agonist activity at human S1P1 receptor assessed as cAMP accumulation by HTRF assay relative to S1P; format: functional; method in brief: as §1
[3] = Half life in rat liver microsomes; format: ADME
Method in brief: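 Stability on incubation with liver microsomes of each species; half-life reported.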

Mus musculus = assay: Reduction in disease severity in C57Bl/6 mouse experimental autoimmune encephalomyelitis model of multiple sclerosis at 1 mg/kg dosed once daily beginning on day 18 and continued to day 37; format: functional, organism-based; parameters: dose 1 mg/kg
Method in brief: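 Female C57Bl/6 mice with MOG35–55-induced EAE; once-daily treatment started day 18 after severe disease onset and continued to day 37; vehicle 0.5% methylcellulose; clinical scoring.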

Rattus norvegicus [4] = assay: Induction of body weight regain in Lewis rat collagen-induced arthritis model at 1 mg/kg, po qd measured on day 17 (reference value: 160.3 +/- 2.3 g); format: functional
Rattus norvegicus [5] = assay: Reduction in ankle diameter in Lewis rat collagen-induced arthritis model at 1 mg/kg, po qd measured on day 17 (reference value: +/- inches); format: functional
Method in brief: (§2)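 Female Lewis rats with collagen-induced arthritis, prophylactic daily oral dosing; ankle diameter (inches) and body weight recorded at day 17 end point; mean ± SEM.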

Rattus norvegicus [6] = assay: Induction of body weight regain in Lewis rat collagen-induced arthritis model at 0.075 mg/kg, po qd measured on day 17 (reference value: 160.3 +/- 2.3 g); format: functional
Rattus norvegicus [7] = assay: Reduction in ankle diameter in Lewis rat collagen-induced arthritis model at 0.075 mg/kg, po qd measured on day 17 (reference value: +/- inches); format: functional; method in brief: as §2
[8] = Activation of Inward rectifier potassium channel in human atrial myocytes; format: cell-based; settings: Cardiac atrium
Method in brief: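 In vitro activation of the inward-rectifying potassium channel (IKACh) in human atrial myocytes, run alongside S1P as reference agonist; potency expressed as EC50.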

Row | Compound | EC50 [1] | Emax [2] | further results
1 | CC(C)Cc1ccc(COc2ccc3[nH]c4c(c3c2)CCC4CC(=O)O)cc1C(F)(F)F (racemic) | 0.44 nM | 103% | 
2 | N#Cc1cc(COc2ccc3[nH]c4c(c3c2)CCC4CC(=O)O)ccc1OC(F)(F)F (racemic) | 1.7 nM | 109% | 
3 | N#Cc1cc(COc2ccc3[nH]c4c(c3c2)CCC4CC(=O)O)ccc1C1CCCCC1 (racemic) | 0.087 nM | 98% | 
4 | CCCc1ccc(COc2ccc3[nH]c4c(c3c2)CCC4CC(=O)O)cc1C(F)(F)F (racemic) | 0.49 nM | 107% | 
5 | O=C(O)CC1CCc2c1[nH]c1ccc(OCc3ccc(C4CC4)c(C(F)(F)F)c3)cc21 (racemic) | 3.68 nM | 118% | 
6 | N#Cc1cc(COc2ccc3[nH]c4c(c3c2)CCC4CC(=O)O)cc(OC(F)(F)F)c1 (racemic) |  | 90% | 
7 | O=C(O)CC1CCc2c1[nH]c1ccc(OCc3ccc(CC4CCCCC4)c(C(F)(F)F)c3)cc21 (racemic) | 4.58 nM | 111% | 
8 | O=C(O)C[C@@H]1CCc2c1[nH]c1ccc(OCc3ccc(C4CCCC4)c(C(F)(F)F)c3)cc21 | 0.09 nM | 103% | half-life [3]: 9 min
9 | CCCCCCCCc1ccc(CCC(N)(CO)CO)cc1 [FINGOLIMOD] |  |  | Activity (Mus musculus): Active; Activity (Rattus norvegicus [4]): 181.9 g; Activity (Rattus norvegicus [5]): 0.2694 inches
10 | O=C(O)CC1CCc2c1[nH]c1ccc(OCc3ccc(Cl)c(C(F)(F)F)c3)cc21 (racemic) | 159 nM | 117% | 
11 | O=C(O)CC1CCc2c1[nH]c1ccc(OCc3ccc(C4CCCCC4)c(C(F)(F)F)c3)cc21 (racemic) | 0.077 nM | 96% | 
12 | COc1ccc(COc2ccc3[nH]c4c(c3c2)CCC4CC(=O)O)cc1C#N (racemic) | 120 nM | 136% | 
13 | O=C(O)CC1CCc2c1[nH]c1ccc(OCc3ccc(C4CCC4)c(C(F)(F)F)c3)cc21 (racemic) | 0.45 nM | 109% | 
14 | N#Cc1ccc(COc2ccc3[nH]c4c(c3c2)CCC4CC(=O)O)cc1C(F)(F)F (racemic) | 141 nM | 104% | 
15 | CC(C)(C)Cc1ccc(COc2ccc3[nH]c4c(c3c2)CCC4CC(=O)O)cc1C(F)(F)F (racemic) | 55.8 nM | 112% | 
16 | CN(Cc1cnc2nc(N)nc(N)c2n1)c1ccc(C(=O)N[C@@H](CCC(=O)O)C(=O)O)cc1 [METHOTREXATE] |  |  | Activity (Rattus norvegicus [6]): 181.7 g; Activity (Rattus norvegicus [7]): 0.2795 inches
17 | O=C(O)CC1CCc2c1[nH]c1ccc(OCc3cc(C(F)(F)F)cc(C(F)(F)F)c3)cc21 (racemic) |  | 98% | 
18 | CCCCCCCCCCCCC/C=C/[C@@H](O)[C@@H](N)COP(=O)(O)O | 0.062 nM |  | EC50 [8]: 2.1 nM
19 | O=C(O)CC1CCc2c1[nH]c1ccc(OCc3ccc(C4CCCC4)c(C(F)(F)F)c3)cc21 (racemic) | 0.073 nM | 104% | 
